{"source": "paper PMC3945061", "about": "(Pain, 2013)", "key": {"[1]": {"system": "DRG neurons from Mrg KO mice", "experiment": "Calcium imaging, DRG neurons from Mrg KO mice", "assay_type": "cell-based, mouse", "details": "capsaicin 0.5 μM, positive control, after JHU58", "how_it_was_run": "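Mrg KO mice: 845 kb chromosome 7 deletion covering 12 Mrg genes incl. MrgC11, backcrossed to C57BL/6 at least five generations. DRGs from 3–4-week-old mice were enzyme-dissociated at 37°C, plated on poly-D-lysine/laminin coverslips, and used within 24 h. Fura-2 AM loading for 30 min in the dark at room temperature; 340/380 nm ratio imaging; bath drug application; experimenter blinded to genotype.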"}, "pain / nociception": {"system": "pain / nociception", "details": "cited from earlier work"}, "rats (lower limbs)": {"system": "rats (lower limbs)", "experiment": "Motor paralysis after intrathecal injection", "assay_type": "in vivo, rat", "details": "intrathecal lidocaine 400 μg/20 μl"}, "[2]": {"system": "SNL rats (mechanical hypersensitivity)", "experiment": "Paw withdrawal threshold", "assay_type": "in vivo, rat", "details": "intrathecal FMRFamide 2 mM, 10 μl, n=7, 30 and 60 minutes", "how_it_was_run": "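Male Sprague-Dawley rats (200–350 g) had the left L5 spinal nerve ligated with 6-0 silk and cut distally. They were tested 4–5 weeks later via an intrathecal PE-10 catheter inserted through the atlanto-occipital membrane, with compound diluted in saline. Ipsilateral plantar PWT was measured by the up-down method (von Frey 0.38–13.1 g, 4–6 s) using the Dixon formula. Tests ran in the morning, blinded.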"}}, "data": [{"molecule": "COc1cc(CNC(=O)CCCC/C=C/C(C)C)ccc1O", "note": "[capsaicin]", "values": [{"measurement": "DRG neurons from Mrg KO mice with an increase in [Ca2+]i", "setting": "[1]", "result": 32, "unit": "%"}, {"measurement": "Effect on pain, peripheral versus central application", "setting": "pain / nociception; capsaicin", "result": "induces burning pain in the periphery, but it inhibits pain when applied centrally"}]}, {"molecule": "CCN(CC)CC(=O)Nc1c(C)cccc1C", "note": "[lidocaine]", "values": [{"measurement": "Motor paralysis of the lower limbs", "setting": "rats (lower limbs)", "result": "temporary motor paralysis of the lower limbs"}]}, {"molecule": "FMRFamide", "values": [{"measurement": "Mechanical hypersensitivity, ipsilateral PWT", "setting": "[2]", "result": "inhibited mechanical hypersensitivity in the ipsilateral hindpaw of SNL rats"}]}, {"molecule": "γ^2-MSH", "values": [{"measurement": "Effect on nociception (acute and inflammatory pain models)", "setting": "pain / nociception; systemic and intrathecal injections", "result": "produce pronociceptive effects in acute pain models and contribute to heat hyperalgesia in an inflammatory pain model"}]}]}
